# Results taken from ChEMBL document CHEMBL3576866, “Discovery of a Cyclic Boronic Acid β-Lactamase Inhibitor (RPX7009) with Utility vs Class A Serine Carbapenemases” (J Med Chem, 2015).
# Columns and labels:
# Klebsiella pneumoniae [1] = assay: Inhibition of Klebsiella pneumoniae KP1084 SHV-11 assessed as biapenem MIC at 4 ug/ml by broth microdilution method
# Klebsiella pneumoniae [2] = assay: Inhibition of Klebsiella pneumoniae KP1082 KPC-2 assessed as meropenem MIC at 4 ug/ml by broth microdilution method
# Procedure, shortened: (§1)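 CLSI broth microdilution (M07-A9, 2012) MIC of the carbapenem against clinical serine carbapenemase-producing strain, tested alone and with the inhibitor held at a fixed 4 μg/mL.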
# Klebsiella oxytoca [3] = assay: Inhibition of Klebsiella oxytoca KX1017 SHV-30 assessed as meropenem MIC at 4 ug/ml by broth microdilution method
# [4] = target: Carbapenem-hydrolyzing beta-lactamase KPC (Klebsiella oxytoca) (UniProt Q848S6); assay: Inhibition of Klebsiella oxytoca KX1017 KPC-2 assessed as meropenem MIC at 4 ug/ml by broth microdilution method; procedure, shortened: as §1
# [5] = target: Beta-lactamase TEM (Enterobacter cloacae) (UniProt Q6W9J1); assay: Inhibition of Enterobacter cloacae ECL1058 TEM-1 assessed as meropenem MIC at 4 ug/ml by broth microdilution method
# Klebsiella pneumoniae [6] = assay: Inhibition of Klebsiella pneumoniae KP1087 SHV-11 assessed as meropenem MIC at 4 ug/ml by broth microdilution method; procedure, shortened: as §1
# Klebsiella pneumoniae [7] = assay: Inhibition of Klebsiella pneumoniae KP1087 KPC-2 assessed as meropenem MIC at 4 ug/ml by broth microdilution method; procedure, shortened: as §1
# [8] = target: Beta-lactamase (Klebsiella pneumoniae) (UniProt Q93LQ9); assay: Inhibition of Klebsiella pneumoniae KP1084 KPC-3 assessed as meropenem MIC at 4 ug/ml by broth microdilution method; procedure, shortened: as §1
# Trypsin = Trypsin (Homo sapiens, UniProt P07477+P07478+P35030); assay: Inhibition of trypsin (unknown origin) using N-Bz-R-AMC as substrate preincubated for 10 mins followed by substrate addition measured for 30 mins by spectrophotometric analysis; format: protein assay
# Procedure, shortened: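 Trypsin in 50 mM Tris-HCl, pH 8.0, 10 mM CaCl2, 100 mM NaCl. Preincubated 10 min at 37 °C with varied inhibitor. N-Bz-R-AMC (listed at 200 μM) was then added and fluorescence read for 30 min. Rates were vs untreated control; IC50 is the concentration giving 50% inhibition.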
# [9] = AUC (0 to infinity) in rat at 100 mg/kg, iv administered as 0.5 hrs infusion by HPLC-MS method; format: ADME, organism-based; design: dose 100 mg/kg, route intravenous, time infinity; details: in vivo
# [10] = Clearance in rat at 100 mg/kg, iv administered as 0.5 hrs infusion by HPLC-MS method; format: ADME, organism-based; details: in vivo
# [11] = Clearance in rat at 300 mg/kg, iv administered as 0.5 hrs infusion by HPLC-MS method; format: ADME, organism-based; details: in vivo
# [12] = Cmax in rat at 1000 mg/kg, iv administered as 0.5 hrs infusion by HPLC-MS method; format: ADME, organism-based; design: dose 1000 mg/kg, route intravenous; details: in vivo
# Klebsiella pneumoniae [13] = assay: In vivo inhibition of KPC in Klebsiella pneumoniae KP1074 in Swiss webster neutropenic mouse lung infection model assessed as biapenem deltalog10CFU in lung at 50 mg/kg, ip administered every 2 hrs starting at 2 hrs postinfection measured after 24 hrs; format: functional
# Homo sapiens [14] = assay: Toxicity in human at 250 to 1500 mg administered as 3 hrs of infusion; format: organism-based; details: in vivo, iv
# Procedure, shortened: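 Phase 1 study in 36 normal (healthy) volunteers under GCP. Single 3 h infusions were given at 250, 500, 750, 1000, 1250 or 1500 mg, and drug-related adverse events were recorded.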
# [15] = Cmax in human at 1 g administered as 3 hrs of infusion; format: ADME, organism-based; design: dose 1 g; details: in vivo, iv
# Homo sapiens [16] = assay: Clearance in human at 1 g administered as 3 hrs of infusion; format: ADME, organism-based; details: in vivo, iv
# [17] = target: T1, Class A carbapenemase (Enterobacter cloacae) (UniProt A7WP95); assay: Inhibition of Enterobacter cloacae ECL1061 KPC-3 assessed as cefepime MIC at 4 ug/ml by broth microdilution method
# T1 sequence (whole entry): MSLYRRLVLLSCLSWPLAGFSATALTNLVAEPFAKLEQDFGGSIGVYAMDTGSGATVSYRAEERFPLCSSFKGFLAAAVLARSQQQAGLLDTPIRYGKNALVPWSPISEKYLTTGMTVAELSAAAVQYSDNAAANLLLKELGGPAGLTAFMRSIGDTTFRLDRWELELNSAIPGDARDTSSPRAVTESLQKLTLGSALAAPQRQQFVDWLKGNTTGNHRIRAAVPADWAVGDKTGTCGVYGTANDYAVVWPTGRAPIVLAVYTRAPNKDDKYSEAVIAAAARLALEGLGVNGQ
# [18] = target: Carbapenem-hydrolyzing beta-lactamase KPC (Klebsiella oxytoca) (UniProt Q848S6); assay: Inhibition of Klebsiella oxytoca KX1019 KPC-2 assessed as biapenem MIC at 4 ug/ml by broth microdilution method
# [19] = target: Beta lactamase TEM-1 (Klebsiella pneumoniae) (UniProt Q7B899); assay: Inhibition of Klebsiella pneumoniae KP1004 TEM-1 assessed as biapenem MIC at 4 ug/ml by broth microdilution method; procedure, shortened: as §1
# [20] = target: Beta lactamase TEM-1 (Klebsiella pneumoniae) (UniProt Q7B899); assay: Inhibition of Klebsiella pneumoniae KP1084 TEM-1 assessed as ertapenem MIC at 4 ug/ml by broth microdilution method; procedure, shortened: as §1
# Klebsiella pneumoniae [21] = assay: Inhibition of Klebsiella pneumoniae KP1087 KPC-2 assessed as ertapenem MIC at 4 ug/ml by broth microdilution method; procedure, shortened: as §1
# Klebsiella pneumoniae [22] = assay: Inhibition of Klebsiella pneumoniae KP1004 SHV-11 assessed as imipenem MIC at 4 ug/ml by broth microdilution method; procedure, shortened: as §1
# Klebsiella pneumoniae [23] = assay: Inhibition of Klebsiella pneumoniae KP1008 KPC-2 assessed as ertapenem MIC at 4 ug/ml by broth microdilution method; procedure, shortened: as §1
# Klebsiella pneumoniae [24] = assay: Inhibition of Klebsiella pneumoniae KP1084 SHV-11 assessed as imipenem MIC at 4 ug/ml by broth microdilution method
# [25] = target: Beta lactamase TEM-1 (Klebsiella pneumoniae) (UniProt Q7B899); assay: Inhibition of Klebsiella pneumoniae KP1087 TEM-1 assessed as imipenem MIC at 4 ug/ml by broth microdilution method
# Procedure, shortened: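 Carbapenem MIC by CLSI broth microdilution (M07-A9), carbapenem titrated with inhibitor held at fixed 4 μg/mL, against clinical serine-carbapenemase-producing strain KP1087 (KPC-2, CTX-M-15, SHV-11, TEM-1; double porin mutant).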
# Enterobacter cloacae = assay: Inhibition of Enterobacter cloacae ECL1058 SHV-11 assessed as imipenem MIC at 4 ug/ml by broth microdilution method
# Klebsiella oxytoca [26] = assay: Inhibition of Klebsiella oxytoca KX1017 SHV-30 assessed as imipenem MIC at 4 ug/ml by broth microdilution method
# [27] = target: Beta lactamase TEM-1 (Klebsiella pneumoniae) (UniProt Q7B899); assay: Inhibition of Klebsiella pneumoniae KP1004 TEM-1 assessed as imipenem MIC at 4 ug/ml by broth microdilution method; procedure, shortened: as §1
# [28] = Inhibition of Escherichia coli recombinant KPC-2 assessed as substrate nitrocefin degradation preincubated for 10 mins followed by substrate addition measured every 10 secs for 10 mins by spectrophotometric analysis
# Procedure, shortened: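 β-Lactamases purified from overexpressing recombinant E. coli. Enzyme preincubated with inhibitor at varying concentrations for 10 min at room temperature in 50 mM Na phosphate pH 7.0, 0.1 mg/mL BSA. Then 50 μM nitrocefin (final) added and cleavage read at 490 nm every 10 s for 10 min. Ki derived by the Waley method.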
# Beta lactamase TEM-1 (Klebsiella pneumoniae), sequence (Q7B899 as listed by the source): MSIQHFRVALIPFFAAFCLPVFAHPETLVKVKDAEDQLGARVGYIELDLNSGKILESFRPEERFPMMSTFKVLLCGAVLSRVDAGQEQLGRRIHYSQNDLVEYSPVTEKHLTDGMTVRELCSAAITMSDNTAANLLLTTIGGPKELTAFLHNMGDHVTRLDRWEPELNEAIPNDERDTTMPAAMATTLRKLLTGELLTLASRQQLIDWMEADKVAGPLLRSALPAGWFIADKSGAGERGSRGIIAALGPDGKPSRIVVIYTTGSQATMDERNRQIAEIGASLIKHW
# Carbapenem-hydrolyzing beta-lactamase KPC (Klebsiella oxytoca), sequence (Q848S6 whole entry): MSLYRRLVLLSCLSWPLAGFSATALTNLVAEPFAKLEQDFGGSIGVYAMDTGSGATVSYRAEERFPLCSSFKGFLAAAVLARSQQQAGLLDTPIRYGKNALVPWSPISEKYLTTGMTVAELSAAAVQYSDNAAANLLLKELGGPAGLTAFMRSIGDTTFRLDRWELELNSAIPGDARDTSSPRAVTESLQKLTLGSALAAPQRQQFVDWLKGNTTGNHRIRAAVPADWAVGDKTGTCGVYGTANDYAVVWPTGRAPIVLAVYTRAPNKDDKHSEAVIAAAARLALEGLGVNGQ
# Beta-lactamase (Klebsiella pneumoniae), sequence (Q93LQ9 as listed by the source): as the sequence (Q848S6 whole entry) above
# Beta-lactamase TEM (Enterobacter cloacae), sequence (Q6W9J1 as listed by the source): as the sequence (Q7B899 as listed by the source) above
compound,measurement,setting,value
O=C(O)C[C@@H]1CC[C@H](NC(=O)Cc2cccs2)B(O)O1 [VABORBACTAM],MIC,Klebsiella pneumoniae [1],0.25 µg/mL
same,MIC,Klebsiella pneumoniae [2],≤ 0.06 µg/mL
same,MIC,Klebsiella oxytoca [3],< 0.06 µg/mL
same,MIC,[4],< 0.06 µg/mL
same,MIC,[5],< 0.06 µg/mL
same,MIC,Klebsiella pneumoniae [6],1 µg/mL
same,MIC,Klebsiella pneumoniae [7],1 µg/mL
same,MIC,[8],0.5 µg/mL
same,IC50,Trypsin,> 1000 µM
same,AUC(0-inf),[9],64000 ng·h/mL
same,clearance,[10],26.7 mL/min/kg
same,clearance,[11],21 mL/min/kg
same,Cmax,[12],2600 µg/mL
same,deltalog10CFU,Klebsiella pneumoniae [13],-2.19
same,Activity,Homo sapiens [14],Non-toxic
same,Cmax,[15],22 µg/mL
same,clearance,Homo sapiens [16],12.8 L/h
same,MIC,[17],2 µg/mL
same,MIC,[18],0.25 µg/mL
same,MIC,[19],< 0.06 µg/mL
same,MIC,[20],4 µg/mL
same,MIC,Klebsiella pneumoniae [21],2 µg/mL
same,MIC,Klebsiella pneumoniae [22],≤ 0.06 µg/mL
same,MIC,Klebsiella pneumoniae [23],≤ 0.06 µg/mL
same,MIC,Klebsiella pneumoniae [24],0.25 µg/mL
same,MIC,[25],0.25 µg/mL
same,MIC,Enterobacter cloacae,0.25 µg/mL
same,MIC,Klebsiella oxytoca [26],0.13 µg/mL
same,MIC,[27],< 0.06 µg/mL
same,Ki,[28],0.069 µM
